Source: paper PMC8928501 (ACS Omega, 2022)

Target: human transferrin (Tf) (Homo sapiens, UniProt P02787)
Test: isothermal titration calorimetry
Assay type: binding
In short: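 Human transferrin in the sample cell, stated as 25 μM in one place and 20 μM in another; dialyzed and degassed before loading. Test compound at 200 μM in the syringe, added by automated titration after an initial dummy injection. Binding isotherm fitted to a two-site model to obtain the thermodynamic parameters.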

Sequence of human transferrin (Tf) (P02787 20-698): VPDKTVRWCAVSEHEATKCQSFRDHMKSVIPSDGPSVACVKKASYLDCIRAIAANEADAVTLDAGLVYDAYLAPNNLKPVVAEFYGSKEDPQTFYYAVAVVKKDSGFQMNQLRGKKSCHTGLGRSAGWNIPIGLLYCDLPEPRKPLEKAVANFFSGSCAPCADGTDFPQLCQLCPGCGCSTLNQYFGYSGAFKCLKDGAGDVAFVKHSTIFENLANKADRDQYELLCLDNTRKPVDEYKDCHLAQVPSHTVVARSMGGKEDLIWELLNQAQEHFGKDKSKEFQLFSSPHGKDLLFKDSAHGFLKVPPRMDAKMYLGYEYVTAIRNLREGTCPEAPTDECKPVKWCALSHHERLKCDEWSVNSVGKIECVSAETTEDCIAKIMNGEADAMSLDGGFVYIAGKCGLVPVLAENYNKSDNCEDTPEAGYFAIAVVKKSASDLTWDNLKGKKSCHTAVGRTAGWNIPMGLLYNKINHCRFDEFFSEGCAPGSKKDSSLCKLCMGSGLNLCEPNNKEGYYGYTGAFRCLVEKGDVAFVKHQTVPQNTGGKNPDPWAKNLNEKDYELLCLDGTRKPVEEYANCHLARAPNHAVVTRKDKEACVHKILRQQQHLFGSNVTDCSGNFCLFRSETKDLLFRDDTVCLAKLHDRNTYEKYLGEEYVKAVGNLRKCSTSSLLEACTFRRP

CNCCC(Oc1ccc(C(F)(F)F)cc1)c1ccccc1 (stereo not shown) [Fluoxetine]
Kd: 6.9 µM
